This sample holds only a part of the variants without activity.
B1: tRNA (parent)
chain: GUUCCGUUGGCGUAAUGGUAACGCGUCUCCCUCCUAAGGAGAAGACUGCGGGUUCGAGUCCCGUACGGAACG

Variants of: B1
Experiment: yeast fitness relative to wild type (ratio to wild type); higher = fitter; tRNA-Arg(CCU), competitive growth, 37 C, YPD
Outline: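 Amplicons of the tRNA-Arg(CCU) gene were sequenced, 100-nucleotide paired-end, from the start population and from each end population of a pooled yeast competition. The competition, in six parallel replicates, lasted 24 hours in YPD at 37°C. Fitness relative to wild type was calculated from changes in genotype frequencies. Genotypes had to have ≥ 100 starting reads, and estimates < 0.5 were set to 0.5.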

Variant	yeast fitness
C4A G67U A69G	0.751
C4A G6A C33U U53C	≤ 0.5
C4A G52C A57C G63C	0.56
C4A G17A G41A C61U G63U G68A	≤ 0.5
C4A G39C G41C	≤ 0.5
C4A C11G U19G G56C	0.528
C4A C31U A42C	0.572
C4A C31U A42U	0.618
C4A G10A U28A C55G	≤ 0.5
C4A C27G A37C A45U U47C	≤ 0.5
C4A G17A C62U	0.556
C4A C30U U54A	≤ 0.5
C4A C5U A36G A42C	≤ 0.5
C4A C29G A40U C55A G67C	≤ 0.5
C4A U7A C31A	0.678
C4A G25A A45U	0.593
C4A C46U A57C	0.529
C4A U7A C31U C61G	≤ 0.5
C4A C5G G50A U53A C60U G63C	0.614
C4A C5U C22U C31A C34A	≤ 0.5
C4A C11G C31A A42G	≤ 0.5
C4A C31G C62U	0.71
C4A G9C C11G C33G A37C A45C	≤ 0.5
C4A C24G G44C	≤ 0.5

Variant	yeast fitness
C4A G18A A20C U26G C27U C49U	≤ 0.5
C4A G17A A21G C24G G67A A70G	≤ 0.5
C4A G6A G52C A57C G63C	0.537
C4A G18A C22U G44C C46U C49U	≤ 0.5
C4A C11G U13G G25A	≤ 0.5
C4A C27U U28G C33G A36G C61G	≤ 0.5
C4A G9A C49A U53C	≤ 0.5
C4A G12C U19C C24G A43U U54C C61A	≤ 0.5
C4A U13A A14C A43U	0.601
C4A C29U A37G G39C C49U G67A	≤ 0.5
C4A G23C A65G	0.569
C4A C27U U32C G48C	≤ 0.5
C4A G50A A70G	0.57
C4A U8G A14U A70U	≤ 0.5
C4A U7C A36G G41A C49A G67U	≤ 0.5
C4A C5G G39C	≤ 0.5
C4A C30U U59A	≤ 0.5
C4A G63U	0.624
C4A G63A	0.938
C4A C5U U19A C55U	0.539
C4A C11U A40G	≤ 0.5
C4A G48A A65C	0.618
C4A C33G G41C G56C G58A G63C A65U	≤ 0.5
C4A C31A U32A	≤ 0.5

Variant	yeast fitness
C4A U7C G41A C49A	0.504
C4A G18A G44C C46U C49U G67A A70U	≤ 0.5
C4A C46U U47C C55U	≤ 0.5
C4A G17C G23C A45C	0.527
C4A G6A	0.706
C4A G6C	0.703
C4A C34U A57U	≤ 0.5
C4A U13A	0.595
C4A C11G A40U A45U	≤ 0.5
C4A U8C U19A C27U G38C C55U	≤ 0.5
C4A C31U U35C	≤ 0.5
C4A U7G G12C C29A C30U C34U C61U C66A	≤ 0.5
C4A C31U C61U	≤ 0.5
C4A C11U C31G U53C U54G	≤ 0.5
C4A C33A C60A G63A U64C	≤ 0.5
C4A G17C G56A	≤ 0.5
C4A C33A C34U G39C U54A	≤ 0.5
C4A C22G C49A C55U C66A A69C	≤ 0.5
C4A C31A U35C A45U A69U	≤ 0.5
C4A C31G A40U U64A	≤ 0.5
C4A C24U C55A A65C	≤ 0.5
C4A G23A C31G A40C	0.52
C4A C31A A45U	≤ 0.5
C4A G6A A65U	0.539

Variant	yeast fitness
C4A G17C A20U C22U	≤ 0.5
C4A C11U G39C A45C	≤ 0.5
C4A G9A C24U C30U A36G A57G G58A G63A	≤ 0.5
C4A C62U	0.852
C4A C62A	0.675
C4A G12A U16A G51A U54A	0.542
C4A C33A A40U A70G	≤ 0.5
C4A G9C C11G A45C A57G	0.526
C4A C29U G52C	≤ 0.5
C4A G17C G50A G51A	≤ 0.5
C4A C11G U19G A42G	≤ 0.5
C4A G6A C29G	0.549
C4A G12A A42G	≤ 0.5
C4A G44C	0.742
C4A C24A G52C A57C U59A G63A	≤ 0.5
C4A C46A	0.997
C4A C46U	0.903
C4A C34G G38C	≤ 0.5
C4A U8C A15C C31U G48C A65C	0.608
C4A C5U G48C	≤ 0.5
C4A C11U A21U G23A U64C G67A	0.581
C4A G18C C24U C29U C34A	0.592
C4A G23C C61A C62U C66U	≤ 0.5
C4A U7C C27U U53A	≤ 0.5

Variant	yeast fitness
C4A C5U U8C U47C U64A	≤ 0.5
C4A G23A C29U C34G G38C	≤ 0.5
C4A C11A C61U	≤ 0.5
C4A G9C C11G	≤ 0.5
C4A C29G A57G U59A G68U A70G	0.571
C4A U7C A15G C30A A57C	≤ 0.5
C4A C5U G17A G52C	0.581
C4A G10C G63C A69U	≤ 0.5
C4A C11G U19G U53C A65C	0.528
C4A C29U A36G G52C	≤ 0.5
C4A G9A U16A A40G C46U C62G A69U	≤ 0.5
C4A C31U G51A A70G	≤ 0.5
C4A G6A U53A A65U	≤ 0.5
C4A U7A C11U C31U U59A	≤ 0.5
C4A C24G G41U	≤ 0.5
C4A C11G C31U G38C	0.552
C4A U7A	0.679
C4A C22U A70C	0.663
C4A G9A C22A C27G G56A	≤ 0.5
C4A C5U C22G G44C	≤ 0.5
C4A G39A	0.914
C4A G39C G51A	≤ 0.5
C4A G51A A70G	0.58
C4A G17A C61A	0.534

Variant	yeast fitness
C4A C5G C60U C62U	≤ 0.5
C4A C22U C33G A45C U53G A69C	0.57
C4A G17C C49U C62G	≤ 0.5
C4A G17C A36U G39A A42C G50U G63A	0.589
C4A C34G A40U U47A G67C	0.55
C4A G17C U19C A21U C33G	≤ 0.5
C4A G38C C55G A69C	≤ 0.5
C4A C49A G58A	≤ 0.5
C4A G9A G44C G51A G58C U59A	≤ 0.5
C4A C31G A45G G50C G63A	≤ 0.5
C4A C29U A65G	≤ 0.5
C4A C22G A37U U47A C62U	≤ 0.5
C4A C22G C30U A40G A45C	≤ 0.5
C4A G17C A21U C33G	0.517
C4A G17A G51A C60G A70U	≤ 0.5
C4A G56C C66U	≤ 0.5
C4A G44A C46U U53C C62U	≤ 0.5
C4A C33A A65G	≤ 0.5
C4A C5U A20G U28A A37U C61U A69U	≤ 0.5
C4A C55A	0.587
C4A U7A A14G G17C C61U	0.543
C4A C29A A70C	≤ 0.5
C4A C30G A40C C55A G58C A65U A70U	≤ 0.5
C4A C22U U59A	≤ 0.5

Variant	yeast fitness
C4A C24A A42G U59A	≤ 0.5
C4A C27U U28G C33G A36G C66U	0.542
C4A C31G C55A	0.534
C4A G67A	0.781
C4A C5U G52C C61G	≤ 0.5
C4A C31U	0.864
C4A C33A G39C G51C C62U A69C	≤ 0.5
C4A G48A C61U	0.661
C4A G18C C61U	≤ 0.5
C4A G48A	0.964
C4A C29G C31A G67A	≤ 0.5
C4A C5U U19A	0.532
C4A C11A A57G	≤ 0.5
C4A G63A A65U	≤ 0.5
C4A C24A G41C G51C	≤ 0.5
C4A G12C A37G G38A	≤ 0.5
C4A G44A C49U U54G C66U A70C	0.503
C4A G9A C22A C27G U53A A65G	≤ 0.5
C4A G17A G41A C66U	0.508
C4A C22U C24A C29A A36C G52A U53A	≤ 0.5
C4A G25C C61G	0.711
C4A G17A G41A G67A	≤ 0.5
C4A C33A G39C C49U U54A A70U	≤ 0.5

Reference: the RNAGym collection of RNA variant scans (doi:10.1126/science.aae0568)
